Data from PMC11550832 (Nature Communications, 2024).

Legend:
Particle size by DLS = type: physicochemical; conditions: aqueous solution, 200 μM
Zeta potential by DLS = type: physicochemical; conditions: 200 μM, mean n = 3
[1] = Critical aggregation concentration; type: physicochemical; conditions: pyrene probe, I1 (373 nm)/I3 (384 nm), 0.01-50 μM, 37 °C for 2 h, fluorescence
Summary of the method: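 Pyrene fluorescence was excited at 335 nm and emission recorded. The I1 (373 nm)/I3 (384 nm) intensity ratio was used to derive the critical aggregation concentration.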

[2] = TEM morphology of nanoparticles; type: physicochemical; conditions: 50 μM, uranyl acetate stain
Summary of the method: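 A 50 μM nanoparticle solution was dried on holey-carbon copper grids and stained with 2% uranyl acetate for 3 min. Grids were imaged by TEM at 120 kV.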

[3] = target: T1, human PD-L1 recombinant protein (Homo sapiens, UniProt Q9NZQ7); test: PD-L1-induced fibrillar transformation in aqueous solution; type: biochemical; conditions: 24 h incubation
T1 sequence (Q9NZQ7 19-239 limits assumed): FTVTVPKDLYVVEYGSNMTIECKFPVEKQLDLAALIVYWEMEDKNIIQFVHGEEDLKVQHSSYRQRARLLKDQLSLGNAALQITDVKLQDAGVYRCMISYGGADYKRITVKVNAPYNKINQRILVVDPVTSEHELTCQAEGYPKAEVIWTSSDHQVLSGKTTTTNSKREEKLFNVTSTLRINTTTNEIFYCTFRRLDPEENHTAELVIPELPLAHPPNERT
Summary of the method: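 Recombinant human PD-L1 was added to 50 μM nanoparticle solution at molar ratios of 1:100, 1:500, 1:1000, 1:2000 and 1:5000. Mixtures were incubated 0.5 h, 4 h and 24 h, then prepared for TEM to view morphology change.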

[4] = target: T1, human PD-L1 recombinant protein; test: CD and FTIR spectroscopy of β-sheet formation; type: biochemical; conditions: human PD-L1, 24 h, 50 μM, ratio 1000:1
Summary of the method: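 Nanoparticles were incubated with or without recombinant human PD-L1. β-sheet formation was then detected by CD spectroscopy, with FTIR alongside.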

SKBR-3 cells [5] = test: Cellular distribution of peptide nanoparticles; type: cell-based, human; conditions: SKBR-3, 50 μM, 4 h
4T1 cells [6] = test: Cellular distribution of peptide nanoparticles; type: cell-based, mouse; conditions: 4T1, 50 μM, 4 h
4T1 cells [7] = test: Intracellular distribution of internalized TPM2 and TPM3; type: cell-based, mouse; conditions: 50 μM, 4, 24 and 48 h, LysoTracker, CLSM
PD-L1 on SKBR-3 cells = PD-L1 on SKBR-3 cells (Homo sapiens, UniProt Q9NZQ7); test: Surface PD-L1 level after treatment; type: cell-based; conditions: SKBR-3, nanoparticles 50 μM or antibody 68 nM, 4 h, flow cytometry
PD-L1 on SKBR-3 cells, sequence (Q9NZQ7 19-290): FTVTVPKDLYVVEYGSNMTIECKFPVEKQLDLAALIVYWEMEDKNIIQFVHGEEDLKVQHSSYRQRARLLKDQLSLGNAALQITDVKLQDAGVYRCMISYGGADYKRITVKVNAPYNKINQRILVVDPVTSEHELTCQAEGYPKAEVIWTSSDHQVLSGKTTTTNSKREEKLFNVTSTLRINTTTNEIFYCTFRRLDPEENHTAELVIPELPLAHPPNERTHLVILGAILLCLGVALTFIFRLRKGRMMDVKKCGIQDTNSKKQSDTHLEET
Summary of the method: (§1)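 Cells were washed and moved to medium without FBS or penicillin/streptomycin. They were treated 4 h at 37 °C, 5% CO₂ with nanoparticles (50 μM) or anti-PD-L1 antibody (68 nM). Surface PD-L1 was stained 15 min at 4 °C with BV421 antibody (1:200), anti-human for SKBR-3 and anti-mouse for 4T1. Cells were PBS-washed three times and analysed by flow cytometry.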

PD-L1 on 4T1 cells = PD-L1 on 4T1 cells (Mus musculus, UniProt Q9EP73); test: Surface PD-L1 level after treatment; type: cell-based; conditions: 4T1, nanoparticles 50 μM or antibody 68 nM, 4 h, flow cytometry
PD-L1 on 4T1 cells, sequence (Q9EP73 19-290): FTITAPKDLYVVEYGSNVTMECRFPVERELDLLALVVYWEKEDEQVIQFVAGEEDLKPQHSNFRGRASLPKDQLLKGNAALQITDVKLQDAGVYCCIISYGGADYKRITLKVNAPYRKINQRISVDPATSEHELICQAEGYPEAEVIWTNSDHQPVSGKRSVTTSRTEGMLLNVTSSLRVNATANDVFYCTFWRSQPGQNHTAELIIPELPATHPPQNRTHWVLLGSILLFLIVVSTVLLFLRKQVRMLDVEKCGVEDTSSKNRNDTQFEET
Summary of the method: as §1

[8] = target: PD-L1 on the membrane of SKBR-3 cells (Homo sapiens, UniProt Q9NZQ7); test: Co-location of nanoparticles and PD-L1 on cell membrane; type: cell-based; conditions: SKBR-3, 4 h, FITC immunofluorescence
PD-L1 on the membrane of SKBR-3 cells, sequence (Q9NZQ7 19-290): as the sequence (Q9NZQ7 19-290) above
Summary of the method: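 PD-L1 on cells was immunostained with a FITC-labelled goat anti-mouse secondary (1:1000, 1 h, room temperature) after PBS washes. Nuclei were stained with DAPI and cells imaged by confocal microscopy. Co-localization with the nanoparticle signal was quantified computationally.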

HFF cells = test: Cytotoxicity, CCK-8; type: cell-based, human; conditions: CCK-8, 24 h, 1, 10, 50, 100 and 200 μM, n = 5
Summary of the method: (§2)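 Cells at 8 × 10³ per well were exposed to 1, 10, 50, 100 and 200 μM nanoparticles in DMEM, RPMI-1640 or McCoy's 5A complete medium for 24 h. CCK-8 was added for a further 2 h and OD450 read. Viability (%) = [(treated − blank)/(control − blank)] × 100.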

SKBR-3 cells [9] = test: Cytotoxicity, CCK-8; type: cell-based, human; conditions: SKBR-3, CCK-8, 24 h, 1-200 μM; TPM1 finding at 100 μM or 200 μM
Summary of the method: as §2

4T1 cells [10] = test: Cytotoxicity, CCK-8; type: cell-based, mouse; conditions: 4T1, CCK-8, 24 h, 1-200 μM; TPM1 finding at 100 μM or 200 μM
Summary of the method: as §2

LLC cells = test: Cytotoxicity, CCK-8; type: cell-based, mouse; conditions: CCK-8, 24 h, 1-200 μM, TPM1 finding at 100 μM or 200 μM
Summary of the method: as §2

[11] = test system: 4T1 cells co-cultured with activated CD8+ T cells; test: Killing effect of activated CD8+ T cells on treated 4T1 cells; type: cell-based, mouse; conditions: co-culture of 4T1 and activated CD8+ T cells
Summary of the method: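 Splenic mouse CD8⁺ T cells were expanded with IL-2 and activated with anti-CD3/CD28 beads. 4T1 cells were pretreated 4 h with test compound or anti-PD-L1 antibody (68 nM), washed, then co-cultured with T cells (1:10) for 24 h. T cells alone on 4T1 served as control. Read-outs: CCK-8 viability (6 × 10³ cells/well) or calcein-AM staining, 20 min (2 × 10⁴ cells/well).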

mice bearing 4T1 tumour = test: Bio-distribution, ex vivo fluorescence imaging; type: in vivo, mouse; conditions: single i.v. 13 mg/kg, 4T1 tumour mice, post-injection
Summary of the method: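 Female Balb/c mice (6–8 weeks) carrying subcutaneous 4T1 tumours (1 × 10⁶ cells, right flank) got a single tail-vein dose of 13 mg/kg nanoparticle. n = 3 per group per time point. Tumour, heart, liver, spleen, lung, kidney, intestine and muscle were harvested at 2, 4, 6, 8, 10, 24, 48, 72 and 168 h post-injection and imaged ex vivo by fluorescence.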

[12] = test system: mice bearing 4T1 breast cancer; test: In vivo inflammatory effect, serum TNF, IL-6, IL-1β ELISA; set-up: species or system mouse; conditions: 21 days after a single dose, 4T1 tumour mice, n = 5
Summary of the method: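 Serum was taken from 4T1 tumour-bearing mice (n = 5 per group) 21 days after a single dose. Arms: PBS 200 μL i.v., nanoparticles 13 mg/kg via tail vein, anti-PD-L1 antibody 5 mg/kg. TNF, IL-6 and IL-1β were measured by ELISA.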

PD-L1 in SKBR-3 cells = test: Upregulation of PD-L1 induced by IFN-γ; type: cell-based, human; conditions: SKBR-3, 100 ng/mL, 24 h
Summary of the method: (§3)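 Recombinant human IFN-γ (100 ng/mL) added to complete medium of SKBR-3 cells for 24 h. Western blot: cells PBS-washed three times, lysed on ice in RIPA buffer with 1% protease inhibitor, spun 13523 × g, 3 min, 4 °C; band density quantified. Flow cytometry: PBS-washed cells stained with BV421-labelled human anti-PD-L1 (1:200), 15 min, 4 °C, washed thrice.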

PD-L1 in 4T1 cells = test: Upregulation of PD-L1 induced by IFN-γ; type: cell-based, mouse; conditions: 4T1, 100 ng/mL, 24 h
Summary of the method: as §3, with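 “4T1 cells received mouse” for “Recombinant human”, “in” for “added to”, “medium” for “medium of SKBR-3 cells”, “mouse” for “human”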

In the case of “Ac-K(Ce6)-GGAAK-SGQYASYHCWCWRDPGRSGGSK [TPM2]”, the “diameter of nanoparticles (DLS)” value (Particle size by DLS) is reported as ~ 19 nm, the “zeta potential of initial nanoparticles” value (Zeta potential by DLS) is reported as “+19.6 mV” and the “critical aggregation concentration (CAC)” value [1] is reported as 9.8 µM. The “morphology of nanoparticles (TEM)” value [2] was “spherical structure”, the “morphology after incubation with PD-L1 proteins (TEM)” value [3] was “no noticeable change in morphology” and the “CD signals after incubation with PD-L1 protein” value [4] was “No such change”. The “location of Ce6 red fluorescence signals (CLSM)” value (SKBR-3 cells [5]) was “inside cells rather than on the cell membranes”, the “location of Ce6 red fluorescence signals (CLSM)” value (4T1 cells [6]) was “inside cells rather than on the cell membranes” and the “fate of internalized nanoparticles” value (4T1 cells [7]) was “predominately degraded in lysosomes”. For the same molecule, the “change in PD-L1 expression levels before and after incubation” value (PD-L1 on SKBR-3 cells) was “no significant changes”, the “change in PD-L1 expression levels before and after incubation” value (PD-L1 on 4T1 cells) was “no significant changes” and the “co-localization with PD-L1 on cell membrane” value [8] was “No apparent co-localization”. For the same molecule, the cytotoxicity (HFF cells) was “no apparent cytotoxicity”, the cytotoxicity (SKBR-3 cells [9]) was “No cytotoxicity” and the cytotoxicity (4T1 cells [10]) was “No cytotoxicity”. The cytotoxicity (LLC cells) was “No cytotoxicity”, the “effect on T cell activity” value [11] was “no effect” and the “time of peak fluorescence intensity in the tumour” value (mice bearing 4T1 tumour; ex vivo imaging) was 24 h. The “fluorescent signals in the tumour remained until” value (mice bearing 4T1 tumour) was 48 h and the “serum TNF, IL-6 and IL-1β versus PBS and other groups” value [12] was “no significant difference”.

B1: IFN-γ: human or mouse IFN-γ (PeproTech), 100 ng/mL, used to upregulate PD-L1 expression (protein, UniProt P01579 24-161, looked up)
Interferon gamma: QDPYVKEAENLKKYFNAGHSDVADNGTLFLGILKNWKEESDRKIMQSQIVSFYFKLFKNFKDDQSIQKSVETIKEDMNVKFFNSNKKKRDDFEKLTNYSVTDLNVQRKAIHELIQVMAELSPAAKTGKRKRSQMLFRG
For B1, the “PD-L1 expression after IFN-γ treatment” value (PD-L1 in SKBR-3 cells) was “increased PD-L1 expression” and the “PD-L1 expression after IFN-γ treatment” value (PD-L1 in 4T1 cells) was “increased PD-L1 expression”.
